Bioassay records as filed in PubChem.
In the library only some 1.8% were active in any assay of this set; here they are far more common.
GRK2 aptamer HTS – compounds blocking aptamer binding on GRK2 – biochemical, human GRK2, bead flow cytometry, HTS, primary screen; FAM-aptamer displacement from GRK2; AID 488847, 2010; inhibition of aptamer binding, % at 10 µM; 330,000 compounds, 0.59% hits;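 active = inhibition of aptamer binding above 40%, roughly 3 SD of noise, on plates passing a quality check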;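 note: median bead fluorescence of bound FAM aptamer so fluorescent compounds give negative values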
Target sequence (P25098 whole entry, looked up): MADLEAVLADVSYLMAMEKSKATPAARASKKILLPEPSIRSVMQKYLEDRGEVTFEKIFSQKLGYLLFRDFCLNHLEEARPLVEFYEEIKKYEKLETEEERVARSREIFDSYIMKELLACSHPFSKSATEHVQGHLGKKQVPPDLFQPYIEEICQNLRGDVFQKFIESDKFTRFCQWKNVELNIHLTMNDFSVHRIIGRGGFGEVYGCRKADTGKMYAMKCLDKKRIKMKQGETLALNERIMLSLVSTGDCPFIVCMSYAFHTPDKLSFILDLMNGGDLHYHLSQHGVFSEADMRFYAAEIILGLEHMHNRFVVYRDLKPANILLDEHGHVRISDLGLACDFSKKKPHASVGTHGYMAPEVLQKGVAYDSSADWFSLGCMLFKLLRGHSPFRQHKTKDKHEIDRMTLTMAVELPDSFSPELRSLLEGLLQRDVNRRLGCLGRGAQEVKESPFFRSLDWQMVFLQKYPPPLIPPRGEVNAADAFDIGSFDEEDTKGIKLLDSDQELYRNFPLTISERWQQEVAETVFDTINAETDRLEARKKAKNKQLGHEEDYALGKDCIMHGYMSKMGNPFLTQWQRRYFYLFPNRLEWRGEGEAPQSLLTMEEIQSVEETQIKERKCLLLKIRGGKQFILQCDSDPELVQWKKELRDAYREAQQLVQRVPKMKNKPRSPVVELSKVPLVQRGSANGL
Tn7 DDE FP – inhibitors of Tn7 peptide binding to fibrin DD(E), primary screen, biochemical, fluorescence polarization, human fibrin, Tn7 probe. FP displacement of FITC-Tn7 peptide from fibrin DD(E); 0% = median of compound wells per plate. inhibition, % at 8.3 µM. 370,000 compounds, 0.13% hits;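 active = inhibition above the mean of compounds falling within the control limits plus 3 SD of them, cut at about 14% in these data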
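Test system – human fibrin DD(E) · Times – 10 min preincubation, 3 h with tracer, room temperature · Detection – fluorescence polarization of the labelled Tn7 tracer · Measure – percent inhibition normalized to high-control wells · Benchmarks – high control wells with 10 µM unlabelled Aha-Tn7 peptide (full inhibition) · Repeats – singlicate testing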
DDE Tn6 FP inh – inhibitors of Tn6 peptide binding to fibrin DD(E), primary screen, biochemical, fluorescence polarization, human fibrin, Tn6 probe | Fibrinogen beta chain (Homo sapiens), P02675 | Fibrin DD(E) TRITC-Tn6 fluorescence polarization displacement | inhibition, % at 8.3 µM | 370,000 compounds, 0.21% hits;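 active = inhibition above a per-campaign cutoff: mean of compounds within control limits plus 3 SD, cut at about 15% in these data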
CAL PDZ FP-1 – CAL PDZ peptide-binding inhibitors, primary screen, biochemical, fluorescence polarization, Cer-tagged CAL PDZ, HTS; Golgi-associated PDZ and coiled-coil motif-containing protein (Homo sapiens), Q9HD26; purified CAL PDZ, TMR-peptide fluorescence polarization, 1 h; inhibition, % at 20 µM; 330,000 compounds, 0.02% hits;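 active = highest replicate inhibition of at least 40%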
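System: purified tagged CAL PDZ domain construct (CerCALP). Schedule: 1 h incubation at room temperature before polarization reading. Medium: 25 mM sodium phosphate pH 7.4, 150 mM NaCl, TCEP, IgG, Thesit. Read-out: percent inhibition from loss of millipolarization. Measured by: FP readout, S and P plane fluorescence. Probe or stimulus: fluorescent TMR peptide probe.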
ARNT-TACC3 inh – disruptors of ARNT/TACC3 protein interaction, primary screen, biochemical, AlphaScreen, single concentration; AlphaScreen His-ARNT PAS-B/GST-TACC3 binding, luminescence; TACC3 fragment carries E629A point mutation; 390,000 compounds, 0.66% hits; inhibition, % at 9.99 µM; Transforming acidic coiled-coil-containing protein 3 (Homo sapiens), Q9Y6A5; AID 623870, 2012;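 active = mean inhibition of replicates at least 50% and at least half of replicates each reaching 50%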
CAL PDZ FP-2 – untagged CAL PDZ binding inhibitors, primary screen, biochemical, fluorescence polarization, HTS; Golgi-associated PDZ and coiled-coil motif-containing protein (Homo sapiens), Q9HD26; purified CAL PDZ, TMR-peptide fluorescence polarization, 1 h; inhibition, % at 24.9 µM; 300,000 compounds, 0.92% hits; AID 602252, 2012;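 active = mean inhibition of at least 30% with at least half of replicates also reaching 30%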
A number is an active result; i = inactive; nt = not tested or not shown; + = active, no number.

SMILES | GRK2 aptamer HTS | Tn7 DDE FP | DDE Tn6 FP inh | CAL PDZ FP-1 | ARNT-TACC3 inh | CAL PDZ FP-2
CCCn1c(=C(C#N)C#N)s/c(=C2\C=Cc3ccccc3N2CC)c1=O | nt | i | i | i | i | 55
O=C(NCc1ccccn1)NC12CC3CC(CC(C3)C1)C2 | i | i | i | i | i | 76
CCCCC#Cc1ccc(C(=O)NNC(=O)Nc2cc(Cl)cc(Cl)c2)o1 | i | i | i | i | i | 30
Cc1nn(CCCC(=O)NCc2ccc(F)cc2)c(C)c1[N+](=O)[O-] | i | i | i | i | nt | i
Cc1c(C(=O)N/N=C/c2ccncc2)no[n+]1[O-] | i | i | i | i | 69 | nt
CCCCNC(=O)CCC(=O)Nc1ccc2nc(N3CCOCC3)cc(C)c2c1 | i | i | i | i | i | i
CCOC(=O)c1ccc(S(=O)(=O)NNC(=O)COc2cccc(C)c2)cc1 | i | i | i | i | i | i
Cc1ccc(S(=O)(=O)c2c[nH]c3cc4c(cc3c2=O)OCO4)cc1 | i | i | i | nt | nt | nt
CC[C@@H]1CCCCc2ccccc2[C@H](C(=O)C[C@H](O)CC(C)=O)OC1=O | i | i | i | i | i | 54
CC1(C)CSC(=S)N1S(=O)(=O)c1ccccc1 | i | i | i | i | 64 | i
O=C(Nc1cccc2ccccc12)c1ccc(F)cc1 | i | i | i | i | i | 51.8
Cc1ccc(-c2cnc(N)n2C)cc1C | i | i | i | i | 63.1 | i
Cc1ccc(C)c(NC(=O)CSc2nnc(CNC(=O)c3ccco3)n2C)c1 | i | i | i | i | i | i
CCN(C(=O)COc1ccccc1C(=O)NCc1ccccc1)C1CCS(=O)(=O)C1 (stereo not given) | i | i | i | i | i | i
CCN(CC)C(=O)[C@H]1CC(CC(=O)NCc2ccc(OC)c(OC)c2)C(=O)N2CCc3c([nH]c4ccccc34)[C@]12C (stereo not given in full) | i | i | i | i | i | i
CC(C)NC(=O)Nc1cccc2c1O[C@H](CN(C)S(=O)(=O)c1cn(C)cn1)[C@H](C)CN([C@@H](C)CO)C2=O | nt | nt | nt | nt | i | nt
O=C(Nc1cccc(F)c1)c1ccco1 | i | i | i | 53.6 | i | i
O=C(Nc1ccc(N2CCCCCC2)cc1)c1cccc(S(=O)(=O)N2CCOCC2)c1 | i | i | i | i | nt | 36.3
Clc1ccc(OCCOCCN2CCc3ccccc3C2)c(Cl)c1 | i | i | i | i | i | i
C[C@H]1CCCCO[C@H](CN(C)C(=O)Nc2ccc(F)cc2)[C@@H](C)CN([C@@H](C)CO)C(=O)c2cc(NS(=O)(=O)c3ccccc3)ccc2O1 | nt | nt | nt | nt | i | nt
O=C(N/N=C/c1cccc2cccnc12)c1ccccc1O | i | i | i | i | 72 | i
C[C@@H]1CN([C@H](C)CO)C(=O)Cc2cc(NC(=O)Cc3cn(C)c4ccccc34)ccc2O[C@H]1CN(C)C(=O)NC1CCCCC1 | nt | nt | nt | nt | i | nt
COc1cc(NC(=O)c2ccno2)cc(C(=O)Nc2cccc(C(F)(F)F)c2)c1 | i | i | i | i | i | i
C=CCn1c(SCC(C)=O)nc2sc3c(c2c1=O)CCC3 | i | i | i | i | i | i
Cc1nn(CCOc2cccc(Br)c2)c(C)c1[N+](=O)[O-] | i | i | i | i | i | 59
SMILES | GRK2 aptamer HTS | Tn7 DDE FP | DDE Tn6 FP inh | CAL PDZ FP-1 | ARNT-TACC3 inh | CAL PDZ FP-2
O=Cc1c(NCc2ccccc2)c2ccccc2[nH]c1=O | i | i | i | i | i | i
CCCCC1CCC(C(=O)N(CCOC)c2c(N)n(CC(C)C)c(=O)[nH]c2=O)CC1 (stereo not given) | i | i | i | i | nt | 61.6
O=C1C2CC=C(Cl)CC2C(=O)N1CCCCCCN1C(=O)C2CC=C(Cl)CC2C1=O (stereo not given) | i | i | i | i | i | i
C=CCn1c(NCCOC)nc2c1c(=O)n(C)c(=O)n2C | i | i | i | i | i | 44
O=C(C1CCOCC1)N1CCCC(N2CCN(c3cccc(C(F)(F)F)c3)CC2)C1 (stereo not given) | i | i | i | i | i | i
COc1ccc2cc(S(=O)(=O)N3CCCC3)ccc2c1 | i | i | i | i | i | 81.2
O=[N+]([O-])c1cccc(S(=O)(=O)Nc2ccc3cn[nH]c3c2)c1 | i | i | i | i | i | +
Nc1nnc(CCCCCCCCCCc2nnc(N)s2)s1 | i | i | i | i | nt | i
CCNC(=O)C[C@H]1CC[C@H]2[C@@H](COC[C@@H](O)CN2Cc2ccccc2F)O1 | nt | nt | nt | nt | i | nt
CCN1CCN(C(CNS(=O)(=O)c2ccccc2)c2ccccc2)CC1 (stereo not given) | i | i | i | i | i | 43
Cc1ccc(/C=C/C(=O)Nc2nn[nH]n2)o1 | i | i | i | i | 60.6 | i
C/C(=N\Nc1nc(N)cc(Cl)n1)c1ccc(F)cc1 | i | i | i | i | 48 | i
C=CCc1ccc(OCCn2nnc3ccccc32)c(OC)c1 | i | i | i | i | i | 95
Cc1csc(=O)n1CCC(=O)OC(C)C(=O)Nc1ccc(N2CCOCC2)cc1 (stereo not given) | i | i | i | i | i | i
O=C(N/N=C/C=C\c1ccco1)c1ccccn1 | i | i | i | i | 68 | i
c1ccc(-n2c(Cc3cn4ccsc4n3)nnc2N2CCOCC2)cc1 | i | i | i | i | 45.3 | i
CC(C)NC(=O)Nc1ccc2c(c1)CC(=O)N([C@H](C)CO)C[C@H](C)[C@H](CN(C)S(=O)(=O)c1cn(C)cn1)O2 | nt | nt | nt | nt | i | nt
O=C(CCCn1c(=O)oc2ccccc21)N1CCc2ccccc2C1 | i | i | i | i | + | i
O=C(Nc1ccc(OC(=O)c2ccco2)cc1)c1ccco1 | i | i | i | i | nt | i
CNC(=O)c1ccsc1NC(=O)CCS(=O)(=O)c1ccc(Cl)cc1 | i | i | i | i | i | i
Cc1noc(C)c1NC(=O)Nc1ccc2c(c1)CC(=O)N([C@@H](C)CO)C[C@@H](C)[C@@H](CN(C)C(=O)Nc1cccc3ccccc13)O2 | i | i | i | i | i | i
O=C(Nc1ccsc1C(=O)O)c1ccc(Cl)cc1 | i | i | i | i | + | i
C/C(=N\NC(=O)CC#N)c1cc2ccccc2oc1=O | i | i | i | i | 21 | i
COc1cc(C(C(=O)NCC2CCCO2)N(C(=O)Cn2nnc3ccccc32)c2ccc(OC)c(OC)c2)ccc1O (stereo not given) | i | i | i | i | nt | nt
